Most compounds without a hit are left out; they make up all but 12% or so of the library.
Autophagy HCS: modulators of autophagy; MEF GFP-LC3 puncta imaging; test concentration mostly 10 µM; calls only at 10 µM (by protocol); hit rate 0.98% among 190,000; AID 463193;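 active = percentage of spot-positive cells more than 3 SD above its plate mean, without a fluorescence outlier flag or 80% toxicity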;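 also: spot-positive cell cutoff set from DMSO-treated cells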
Lmaj promast: reduces viability of Leishmania major promastigotes; resazurin fluorescence viability; inhibition, % at 10 µM; hit rate 9% among 200,000; AID 1063; in the data active = inhibition above about 50%;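 also: promastigotes grown with compound for 44 hours at 28 °C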
CHOP inh: CHOP inhibition in unfolded protein response. CHO-K1 CHOP-promoter luciferase, tunicamycin-induced, 15-18 h. inhibition, % at 10 µM. hit rate 3.8% among 220,000. AID 2732;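 active = compounds that reduced the stress-induced luciferase reporter signal by more than about 70% of percent inhibition, limit read from the data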;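 also: 0% = tunicamycin plus vehicle and 100% = wells without tunicamycin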
b-catenin transl: beta-catenin nuclear translocation modulation; HeLa beta-catenin nuclear translocation, immunofluorescence imaging; nuclear translocation activity, % at 5 µM; hit rate 0.3% among 190,000; AID 1665;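 active = nuclear translocation activity above 50% at 5 µM, with a well cell count of 50 or more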;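 also: per-cell ratio of nuclear to cytoplasmic median beta-catenin stain intensity; plate controls were DMSO negative control for no effect and GSK-3 inhibitor IX positive control for full effect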
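System: HeLa cells, endogenous beta-catenin; compound dosing: 5 µM primary single dose, 0.1% DMSO, 0.02–20 µM confirmation series; incubation: 24 h compound exposure at 37°C, 5% CO2; signal: beta-catenin immunofluorescence imaging with DAPI; evaluation: % activation, nuclear-to-cytoplasmic median beta-catenin signal ratio per cell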
Dynein cargo inh: blocks dynein driven cargo transport along microtubules; 3617.4 mouse cells, GR-EGFP nuclear translocation imaging; test concentration mostly 20 µM; stimulated with dexamethasone, 1 µM; hits give low values; hit rate 0.47% among 220,000; z-score, hits read low;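 active = plate z-score of nuclear minus cytoplasmic receptor signal below a set negative limit, without overly bright fluorescence or cell loss, cut at about -3.5 in these data, passing the limit was not always enough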;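 also: z-score of nuclear minus cytoplasmic ring GR-EGFP intensity difference per well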
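Also added – dexamethasone, 1.0 µM final · Buffer or medium – tet-free, stripped-serum medium · Schedule – induction 48 h, compound 1 h, agonist 30 min · Detection – formaldehyde fixation, Hoechst nuclear stain, 10x automated fluorescence imaging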
MT stabilizer: microtubule stabilization, imaging screen; hit rate 0.83% among 200,000; HeLa tubulin immunostaining HCS, 24 h; share of cells brighter than vehicle mean+2SD; AID 2205; % tubulin-high responders, % at 10 µM;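 active = plate Z-score above 3 for both tubulin-high and condensed-nucleus cell shares, with cell loss under 80%, at 10 µM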;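 also: anti alpha tubulin signal scored within the nucleus-defined area of each cell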
Active calls of the source: *; i = inactive; x = not tested or not shown; + = active, no number.

SMILES | Autophagy HCS | Lmaj promast | CHOP inh | b-catenin transl | Dynein cargo inh | MT stabilizer
CCCc1cc(C(=O)NC2CCCCC2)no1 | i | -6.1 | 0.0 | 1.7 | 0.668 | 3.0
CC(C)C(=O)NNc1ccccc1 | i | 0.4 | 9.4 | -1.1 | -0.259 | 2.6
CC(/C=N/NC(=O)Cn1nccc1C)=C\c1ccc(C(C)C)cc1 | i | 4.3 | 76.3* | -0.3 | -0.432 | 2.5
Cc1cc(C)c(NC(=O)/C(=C/c2ccco2)c2ccccc2)c(C)c1 | i | 59.2* | 9.2 | x | -0.618 | 3.3
O=C(Cn1cncc1-c1ccc([N+](=O)[O-])cc1)Nc1ccccc1F | i | 51.9* | 3.4 | 0.4 | 1.19 | 2.3
Cc1cc(C)n(-c2nc3sc4c(c3c(=O)[nH]2)CCCC4)n1 | + | 99.2* | -74.9 | 2.7 | 0.433 | 2.0
Cn1c(=O)c(=O)n(C)c2cc(S(=O)(=O)Nc3ccc(OC(F)(F)F)cc3)ccc21 | i | 99.3* | 70.0 | -6.1 | 0.868 | 2.2
Cc1ccccc1NC(=S)N=Nc1c(O)n(C)c2ccc(S(=O)(=O)N3CCOCC3)cc12 | i | -3.9 | -48.2 | 1.6 | -0.174 | 3.6
CC1(C)CN(c2ccsc2C(=O)O)C1=O | i | -6.7 | -5.9 | -0.8 | 0.625 | 2.1
CCN(CC)C(=S)Nc1ccc([N+](=O)[O-])cc1 | i | 59.2* | -3.0 | 1.5 | 0.414 | 1.6
CC(C)Nc1nc(NC(C)C)nc(C(N)=O)n1 | i | -1.4 | 23.5 | -4.1 | -0.195 | 2.0
[O-]c1n[n+](-c2ccc(Cl)cc2Cl)cc2ccccc12 | i | -1.1 | -10.6 | 2.0 | -0.728 | 3.0
COc1ccc2[nH]c(=O)cc(C(=O)O)c2c1 | i | -4.5 | -4.1 | -1.0 | 1 | 2.8
COc1ccc(CCN(C(=O)C(F)(F)F)C(C(=O)NC2CCCCC2)c2cccs2)cc1 (centres undefined) | i | 26.5 | 15.7 | 2.4 | -0.832 | 3.2
Nc1nccc(-c2ccc(-n3cccc3)cc2)n1 | i | 0.5 | -4.2 | 4.0 | 1.16 | 2.6
CC(C)(C)C(=O)Cn1ncc(N2CCCC2)c(Br)c1=O | i | -1.2 | 11.6 | -1.3 | -0.482 | 2.1
COc1cccc(NC(=S)N(CCCN2CCC(C)CC2)Cc2cccs2)c1 | i | 67.5* | 11.3 | -1.2 | -0.00522 | 4.2
CSCCC(NC(=O)c1cc(C(C)(C)C)oc1C)C(=O)O (centres undefined) | i | -3.1 | 23.4 | -1.4 | -0.889 | 5.1
COc1ccc(-c2nnc3sc(-c4ccco4)nn23)cc1OC | i | 35.8 | -4.3 | 3.3 | 1.48 | 1.4
CCOC(=O)c1ccc(NC(=O)NC2CCN(CC(=O)NCc3ccc4c(c3)OCO4)CC2)cc1 | i | -3.6 | 25.9 | -3.4 | -0.144 | 4.7
Cc1noc(C)c1S(=O)(=O)N(CC(=O)Nc1ccc2c(c1)OCO2)c1ccc(C(C)C)cc1 | i | 10.4 | 80.7* | -6.5 | -0.43 | 7.4
CC1CC1C(=O)Nc1nc(-c2ccccn2)cs1 (centres undefined) | i | 100.1* | -162.5 | x | -0.741 | 3.4
CCOC(=O)CNCCC(=O)c1ccc(Br)cc1 | i | 63.5* | 12.1 | -0.2 | -1.05 | 3.2
Cc1cc(Cl)c(OCCCN2CCCCC2)c(Br)c1 | i | 97.4* | 2.9 | 0.0 | -0.985 | 2.0
Nc1ccc(Oc2ccc3nc(-c4ccccc4)c(-c4ccc([N+](=O)[O-])cc4)nc3c2)cc1 | i | 39.5 | -15.5 | 1.5 | 0.0606 | 2.3
SMILES | Autophagy HCS | Lmaj promast | CHOP inh | b-catenin transl | Dynein cargo inh | MT stabilizer
O=C(Cc1ccccc1)NCC(=O)N/N=C/c1ccc(Cl)cc1 | i | -8.9 | -6.9 | -1.3 | -0.432 | 2.4
Cn1cc(C(=O)c2ccc(Cl)cc2)cc1-c1nc2ccccc2n1C | i | 33.1 | x | -0.5 | -0.675 | 0.6
Cc1c(S(=O)(=O)Nc2ccc3c(c2)OCCO3)c(=O)n(C)c(=O)n1C | i | -7.0 | -2.4 | -1.8 | 1.53 | 6.1
COc1ccc(CCNC(=O)c2ccc(NS(=O)(=O)c3c(C)noc3C)cc2)cc1OC | i | -7.7 | 16.6 | 0.2 | -0.231 | 1.7
COc1ccc(/C=C2\NC(=O)C(C=NCc3ccccc3)=C2O)cc1 | i | 57.9* | 26.4 | -2.7 | -1.1 | 3.3
COc1cccc(N2CCN(c3ccc(S(=O)(=O)N4CCCC4)cc3)CC2)c1 | i | 1.5 | -23.1 | -1.8 | 1.35 | 3.8
N=c1n(Cc2ccccc2)c2ccccc2n1CC(O)COc1ccccc1 (centres undefined) | i | 100.4* | 41.2 | -5.0 | -1.02 | 3.2
c1cnc2nc(-c3ccc4c(c3)OCO4)cn2c1 | i | -0.8 | 3.1 | 2.2 | -0.785 | 2.7
Cc1c(C=N)c(O)n(C)c(=O)c1C#N | x | x | -3.7 | 0.1 | -0.676 | x
Cc1ccnc(SCc2cc(=O)c(OC(=O)c3ccc(Cl)c([N+](=O)[O-])c3)co2)n1 | i | 96.1* | 40.8 | 0.4 | -0.945 | 4.4
CC(=O)N(Cc1ccc(Br)cc1)c1cccc(C)c1C | i | 0.0 | -5.5 | 51.8* | -0.326 | 16.1
Cc1cc(C)cc(NC(=O)CSc2ccc(-c3ccco3)nn2)c1 | i | 50.9* | 26.6 | -1.6 | -0.36 | 4.2
COCCCNC(=O)CN(c1cc([N+](=O)[O-])ccc1OC)S(C)(=O)=O | i | -2.9 | 17.4 | -3.0 | 0.625 | 3.9
C=CCn1c(N)c(C(=O)NCc2cccnc2)sc1=S | i | -1.8 | 54.8 | x | 2.37 | 2.5
Oc1c(I)cc(Cl)c2cccnc12 | i | -3.6 | 85.0* | -1.2 | 0.618 | 3.0
CCOC(=O)c1ccc2nc(Nc3nc4ccc(F)cc4s3)sc2c1 | i | 43.5 | 89.7* | 1.5 | -0.54 | 2.2
COc1ccccc1NC(=S)NCc1cccnc1 | i | 68.3* | 21.5 | -5.5 | 0.182 | 2.5
CN(C)S(=O)(=O)c1ccc(NC(=O)CSc2nc3ccccc3n2-c2ccccc2)cc1 | i | 100.1* | 35.7 | 1.8 | -0.606 | 2.5
O=C(Nc1ccc(-c2nc3c(ccc4ccccc43)o2)cc1)c1ccco1 | i | -6.1 | 79.4* | x | 0.897 | 2.9
NC(=S)N/N=C\c1ccc(-c2cccc(Cl)c2Cl)o1 | i | 100.4* | 36.4 | x | 0.855 | 1.3
Cc1cc2nccc(-c3cccnc3)n2n1 | i | -0.9 | 13.2 | -2.9 | -0.0207 | 3.5
O=C(N/N=C/c1ccc(Cl)cc1Cl)C1CCN(c2ncc(C(F)(F)F)cc2Cl)CC1 | i | -4.0 | 96.0* | x | -0.18 | 2.3

Compound activity (PubChem)
